Data from ChEMBL document CHEMBL4138126, “Synthesis, antiproliferative, anti-tubulin activity, and docking study of new 1,2,4-triazoles as potential combretastatin analogues” (Eur J Med Chem, 2017).

What was measured:
HepG2 = assay: Cytotoxicity in human HepG2 cells assessed as reduction in cell viability incubated for 48 hrs by MTT assay; type: functional, cell-based; settings: HepG2, 48 h
How it was run: (§1)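 HepG2 and HL60 (ATCC) grown in DMEM with 10% FBS, 2 mM L-glutamine, penicillin/streptomycin, amphotericin B at 37 °C, 5% CO2. Samples dissolved in DMSO, diluted thousandfold in assay. Cells seeded in serum-free medium, treated with serial concentrations 48 h; MTT 4 h, formazan dissolved in acidified isopropanol, A570. Triplicates averaged; viability relative to untreated/vehicle control.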

HL-60 = assay: Cytotoxicity in human HL60 cells assessed as reduction in cell viability incubated for 48 hrs by MTT assay; type: functional, cell-based; settings: HL-60, 48 h; how it was run: as §1
HL-60(TB) = assay: Growth inhibition of human HL-60(TB) cells assessed as cell growth at 10 uM after 48 hrs by sulforhodamine B assay; type: functional; settings: HL-60, 48 h, read-out: Activity
How it was run: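 Screened by the NCI in its 60-cell-line panel covering nine cancer types, including leukemia. Compounds were added at a single concentration, and the cultures were incubated for 48 h. Results are reported as percent growth inhibition.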

MOLT-4 = assay: Growth inhibition of human MOLT4 cells assessed as cell growth at 10 uM after 48 hrs by sulforhodamine B assay; type: functional; settings: MOLT-4, 48 h, read-out: Activity
How it was run: (§2)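 NCI 60-cell-line panel screen (nine cancer types). Compounds added at single concentration 10^-5 M, cultures incubated 48 h; growth inhibition percentages reported.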

RPMI-8226 = assay: Growth inhibition of human RPMI8226 cells assessed as cell growth at 10 uM after 48 hrs by sulforhodamine B assay; type: functional; settings: RPMI-8226, 48 h, read-out: Activity; how it was run: as §2
A549 = assay: Growth inhibition of human A549/ATCC cells assessed as cell growth at 10 uM after 48 hrs by sulforhodamine B assay; type: functional; settings: A549, 48 h, read-out: Activity; how it was run: as §2
EKVX = assay: Growth inhibition of human EKVX cells assessed as cell growth at 10 uM after 48 hrs by sulforhodamine B assay; type: functional; settings: read-out: Activity; how it was run: as §2
HOP-92 = assay: Growth inhibition of human HOP92 cells assessed as cell growth at 10 uM after 48 hrs by sulforhodamine B assay; type: functional; settings: HOP-92, 48 h, read-out: Activity; how it was run: as §2
NCI-H23 = assay: Growth inhibition of human NCI-H23 cells assessed as cell growth at 10 uM after 48 hrs by sulforhodamine B assay; type: functional; settings: NCI-H23, 48 h, read-out: Activity; how it was run: as §2
NCI-H460 = assay: Growth inhibition of human NCI-H460 cells assessed as cell growth at 10 uM after 48 hrs by sulforhodamine B assay; type: functional; settings: NCI-H460, 48 h, read-out: Activity; how it was run: as §2
NCI-H522 = assay: Growth inhibition of human NCI-H522 cells assessed as cell growth at 10 uM after 48 hrs by sulforhodamine B assay; type: functional; settings: NCI-H522, 48 h, read-out: Activity; how it was run: as §2
HCT-116 = assay: Growth inhibition of human HCT116 cells assessed as cell growth at 10 uM after 48 hrs by sulforhodamine B assay; type: functional; settings: HCT-116, 48 h, read-out: Activity; how it was run: as §2
HCT-15 = assay: Growth inhibition of human HCT15 cells assessed as cell growth at 10 uM after 48 hrs by sulforhodamine B assay; type: functional; settings: HCT-15, 48 h, read-out: Activity; how it was run: as §2
HT-29 = assay: Growth inhibition of human HT-29 cells assessed as cell growth at 10 uM after 48 hrs by sulforhodamine B assay; type: functional; settings: HT-29, 48 h, read-out: Activity; how it was run: as §2
SW-620 = assay: Growth inhibition of human SW620 cells assessed as cell growth at 10 uM after 48 hrs by sulforhodamine B assay; type: functional; settings: SW-620, 48 h, read-out: Activity
How it was run: (§3)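 NCI 60-cell-line panel from nine tumour types (leukaemia, lung, colon, CNS, melanoma, ovarian, renal, prostate, breast). Each compound was added at one single concentration, and cultures were incubated for 48 h. Results are reported as percent growth inhibition.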

SF-268 = assay: Growth inhibition of human SF268 cells assessed as cell growth at 10 uM after 48 hrs by sulforhodamine B assay; type: functional; settings: SF-268, 48 h, read-out: Activity; how it was run: as §2
SF-295 = assay: Growth inhibition of human SF295 cells assessed as cell growth at 10 uM after 48 hrs by sulforhodamine B assay; type: functional; settings: SF-295, 48 h, read-out: Activity; how it was run: as §2
SNB-19 = assay: Growth inhibition of human SNB19 cells assessed as cell growth at 10 uM after 48 hrs by sulforhodamine B assay; type: functional; settings: SNB-19, 48 h, read-out: Activity; how it was run: as §3
U-251 = assay: Growth inhibition of human U251 cells assessed as cell growth at 10 uM after 48 hrs by sulforhodamine B assay; type: functional; settings: U-251, 48 h, read-out: Activity; how it was run: as §3
Malme-3M = assay: Growth inhibition of human MALME-3M cells assessed as cell growth at 10 uM after 48 hrs by sulforhodamine B assay; type: functional; settings: read-out: Activity; how it was run: as §2
M14 = assay: Growth inhibition of human M14 cells assessed as cell growth at 10 uM after 48 hrs by sulforhodamine B assay; type: functional; settings: M14, 48 h, read-out: Activity; how it was run: as §2
SK-MEL-2 = assay: Growth inhibition of human SK-MEL-2 cells assessed as cell growth at 10 uM after 48 hrs by sulforhodamine B assay; type: functional; settings: SK-MEL-2, 48 h, read-out: Activity; how it was run: as §2
OVCAR-4 = assay: Growth inhibition of human OVCAR4 cells assessed as cell growth at 10 uM after 48 hrs by sulforhodamine B assay; type: functional; settings: OVCAR-4, 48 h, read-out: Activity; how it was run: as §2
OVCAR-8 = assay: Growth inhibition of human OVCAR8 cells assessed as cell growth at 10 uM after 48 hrs by sulforhodamine B assay; type: functional; settings: OVCAR-8, 48 h, read-out: Activity; how it was run: as §2
SK-OV-3 = assay: Growth inhibition of human SKOV3 cells assessed as cell growth at 10 uM after 48 hrs by sulforhodamine B assay; type: functional; settings: SK-OV-3, 48 h, read-out: Activity; how it was run: as §2
ACHN = assay: Growth inhibition of human ACHN cells assessed as cell growth at 10 uM after 48 hrs by sulforhodamine B assay; type: functional; settings: read-out: Activity; how it was run: as §2
RXF 393 = assay: Growth inhibition of human RXF393 cells assessed as cell growth at 10 uM after 48 hrs by sulforhodamine B assay; type: functional; settings: RXF 393, 48 h, read-out: Activity; how it was run: as §2
TK-10 = assay: Growth inhibition of human TK10 cells assessed as cell growth at 10 uM after 48 hrs by sulforhodamine B assay; type: functional; settings: TK-10, 48 h, read-out: Activity; how it was run: as §3
UO-31 = assay: Growth inhibition of human UO31 cells assessed as cell growth at 10 uM after 48 hrs by sulforhodamine B assay; type: functional; settings: UO-31, 48 h, read-out: Activity; how it was run: as §3
DU-145 = assay: Growth inhibition of human DU145 cells assessed as cell growth at 10 uM after 48 hrs by sulforhodamine B assay; type: functional; settings: DU-145, 48 h, read-out: Activity; how it was run: as §2
MCF7 = assay: Growth inhibition of human MCF7 cells assessed as cell growth at 10 uM after 48 hrs by sulforhodamine B assay; type: functional; settings: MCF7, 48 h, read-out: Activity; how it was run: as §2
BT-549 = assay: Growth inhibition of human BT549 cells assessed as cell growth at 10 uM after 48 hrs by sulforhodamine B assay; type: functional; settings: BT-549, 48 h, read-out: Activity; how it was run: as §2

SMILES: CCOc1ccc(-n2nc(C(=O)NCc3cc(F)cc(F)c3)nc2-c2cc(OC)c(OC)c(OC)c2)cc1
- IC50 (HepG2): 1.41 µM
- IC50 (HL-60): 0.95 µM
- growth at 10 µM (HL-60(TB)): 61.4%
- growth at 10 µM (MOLT-4): 45.1%
- growth at 10 µM (RPMI-8226): 47%
- growth at 10 µM (A549): 57%
- growth at 10 µM (EKVX): 62.8%
- growth at 10 µM (HOP-92): 61.1%
- growth at 10 µM (NCI-H23): 81.8%
- growth at 10 µM (NCI-H460): 66.1%
- growth at 10 µM (NCI-H522): 50.9%
- growth at 10 µM (HCT-116): 49.7%
- growth at 10 µM (HCT-15): 61%
- growth at 10 µM (HT-29): 61.7%
- growth at 10 µM (SW-620): 91.4%
- growth at 10 µM (SF-268): 65.5%
- growth at 10 µM (SF-295): 65.2%
- growth at 10 µM (SNB-19): 62.3%
- growth at 10 µM (U-251): 74.3%
- growth at 10 µM (Malme-3M): 90.1%
- growth at 10 µM (M14): 65.2%
- growth at 10 µM (SK-MEL-2): 65.5%
- growth at 10 µM (OVCAR-4): 65.8%
- growth at 10 µM (OVCAR-8): 75%
- growth at 10 µM (SK-OV-3): 76%
- growth at 10 µM (ACHN): 54.4%
- growth at 10 µM (RXF 393): 68.6%
- growth at 10 µM (TK-10): 79.9%
- growth at 10 µM (UO-31): 25.8%
- growth at 10 µM (DU-145): 86.9%
- growth at 10 µM (MCF7): 44.3%
- growth at 10 µM (BT-549): 68.7%

SMILES: COc1cccc(-n2nc(C(=O)NCc3ccccc3C)nc2-c2cc(OC)c(OC)c(OC)c2)c1
- IC50 (HepG2): 3.85 µM
- IC50 (HL-60): 89.4 µM
- growth at 10 µM (HL-60(TB)): 89%
- growth at 10 µM (MOLT-4): 80%
- growth at 10 µM (RPMI-8226): 95.7%
- growth at 10 µM (A549): 69.2%
- growth at 10 µM (EKVX): 73.3%
- growth at 10 µM (HOP-92): 81.8%
- growth at 10 µM (NCI-H23): 84%
- growth at 10 µM (NCI-H460): 96.4%
- growth at 10 µM (NCI-H522): 60.8%
- growth at 10 µM (HCT-116): 85.2%
- growth at 10 µM (HCT-15): 74.3%
- growth at 10 µM (HT-29): 80.2%
- growth at 10 µM (SW-620): 102%
- growth at 10 µM (SF-268): 85.8%
- growth at 10 µM (SF-295): 76.1%
- growth at 10 µM (SNB-19): 83.2%
- growth at 10 µM (U-251): 85%
- growth at 10 µM (Malme-3M): 94.7%
- growth at 10 µM (M14): 86.7%
- growth at 10 µM (SK-MEL-2): 78.1%
- growth at 10 µM (OVCAR-4): 81.6%
- growth at 10 µM (OVCAR-8): 87.3%
- growth at 10 µM (SK-OV-3): 87.7%
- growth at 10 µM (ACHN): 90.5%
- growth at 10 µM (RXF 393): 109%
- growth at 10 µM (TK-10): 73.2%
- growth at 10 µM (UO-31): 35.9%
- growth at 10 µM (DU-145): 94.2%
- growth at 10 µM (MCF7): 82.1%
- growth at 10 µM (BT-549): 86.2%

SMILES: CCOc1ccc(-n2nc(C(=O)Nc3ccc(F)c(F)c3F)nc2-c2cc(OC)c(OC)c(OC)c2)cc1
- IC50 (HepG2): 10.8 µM
- IC50 (HL-60): 10.9 µM
- growth at 10 µM (HL-60(TB)): 81.5%
- growth at 10 µM (RPMI-8226): 87.2%
- growth at 10 µM (A549): 85.7%
- growth at 10 µM (EKVX): 78.5%
- growth at 10 µM (HOP-92): 84.9%
- growth at 10 µM (NCI-H23): 97.5%
- growth at 10 µM (NCI-H460): 104%
- growth at 10 µM (NCI-H522): 71.5%
- growth at 10 µM (HCT-116): 73.4%
- growth at 10 µM (HCT-15): 64.3%
- growth at 10 µM (HT-29): 87.8%
- growth at 10 µM (SW-620): 103%
- growth at 10 µM (SF-268): 82.3%
- growth at 10 µM (SF-295): 93%
- growth at 10 µM (SNB-19): 88.3%
- growth at 10 µM (U-251): 98.2%
- growth at 10 µM (Malme-3M): 86.9%
- growth at 10 µM (M14): 93.9%
- growth at 10 µM (SK-MEL-2): 84.1%
- growth at 10 µM (OVCAR-4): 78.8%
- growth at 10 µM (OVCAR-8): 93.4%
- growth at 10 µM (SK-OV-3): 85%
- growth at 10 µM (ACHN): 85.2%
- growth at 10 µM (RXF 393): 89.9%
- growth at 10 µM (TK-10): 101%
- growth at 10 µM (UO-31): 51.5%
- growth at 10 µM (DU-145): 105%
- growth at 10 µM (MCF7): 79.5%
- growth at 10 µM (BT-549): 78.9%
